One block for each compound: values may come before it. Active and inactive are the calls of the source. The calls are words filed in the database; no cut-off is given here.
Legend:
[1] = target: Isocitrate dehydrogenase [NADP] cytoplasmic (Homo sapiens, UniProt O75874, R132H); experiment: Competitive inhibition of IDH1-R132H mutant (unknown origin) using a-ketoglutarate and NADPH as substrate by steady state kinetic analysis
How it was run: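 IDH1-R132H in buffer of 150 mM NaCl, 20 mM Tris–Cl pH 7.5, 10 mM MnCl₂, 150 μM β-NADPH, 0.03% (w/v) BSA; α-ketoglutarate varied to reach maximal activity; steady-state kinetic parameters fitted with an enzyme kinetics module.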

[2] = system: Isocitrate dehydrogenase [NADP] cytoplasmic (Homo sapiens), O75874 [R132H]; experiment: Inhibition of IDH1-R132H mutant in human MCF10A cells assessed as decrease in histone H3 trimethylated lysine level (H3K4me3) at 5 uM incubated for 30 mins by Western blotting method; format: cell-based; conditions: MCF-10A
How it was run: (§1)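 Isogenic IDH1 (+/R132H) MCF10A cells, compared with IDH1 (+/+) cells, given 5 μM compound; lysed in SDS buffer, protein by BCA, SDS-PAGE, PVDF transfer; probed overnight at 4 °C with H3K4me3, H3K9me3, H3K27me3, H3K36me3 or H3K79me3 antibodies, total H3 as reference; HRP secondary, ECL detection.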

[3] = system: Isocitrate dehydrogenase [NADP] cytoplasmic (Homo sapiens), O75874 [R132H]; experiment: Inhibition of IDH1-R132H mutant in human MCF10A cells assessed as decrease in histone H3 trimethylated lysine level (H3K36me3) at 5 uM incubated for 30 mins by Western blotting method; format: cell-based; conditions: MCF-10A; how it was run: as §1
[4] = Cytotoxicity against IDH1-R132H mutant expressing human MCF10A cells assessed as cell viability at 5 uM after 24 hrs by hemacytometer counting method; format: cell-based; conditions: mcf-10a
How it was run: (§2)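 Isogenic CRISPR-made IDH1 (+/+) and IDH1 (+/R132H) MCF10A cells seeded at 5.0 × 10⁴ per well, exposed to 5 μM compound, harvested at indicated times (24 h), viable cells counted by hemacytometer; mean ± standard deviation, Student t-test, n = 6.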

[5] = system: Isocitrate dehydrogenase [NADP] cytoplasmic (Homo sapiens), O75874 [R132H]; experiment: Inhibition of IDH1-R132H mutant in human MCF10A cells assessed as increase in 5-hmC level at 5 uM incubated for 24 hrs by DAPI staining based fluorescence microscopy; format: cell-based; conditions: MCF-10A
How it was run: (§3)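 Isogenic IDH1 (+/+) and (+/R132H) MCF10A cells on coverslips (5 × 10⁴ per well), 16 h at 37 °C, then 5 μM compound for 24 h; fixed in 4% paraformaldehyde, blocked, stained overnight with anti-5mC, 5hmC or 5fC antibodies; FITC secondary with DAPI, imaged by fluorescence microscopy.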

[6] = Cytotoxicity against IDH1 expressing human MCF10A cells assessed as cell viability at 5 uM after 24 hrs by hemacytometer counting method; format: cell-based; conditions: mcf-10a; how it was run: as §2
[7] = system: Isocitrate dehydrogenase [NADP] cytoplasmic (Homo sapiens), O75874 [R132H]; experiment: Inhibition of IDH1-R132H mutant in human MCF10A cells assessed as decrease in 5-methylcytosine level at 5 uM incubated for 24 hrs by DAPI staining based fluorescence microscopy; format: cell-based; conditions: MCF-10A; how it was run: as §3
[8] = system: Isocitrate dehydrogenase [NADP] cytoplasmic (Homo sapiens), O75874 [R132H]; experiment: Inhibition of IDH1-R132H mutant in human MCF10A cells assessed as decrease in histone H3 trimethylated lysine level (H3K27me3) at 5 uM incubated for 30 mins by Western blotting method; format: cell-based; conditions: MCF-10A; how it was run: as §1
[9] = system: Isocitrate dehydrogenase [NADP] cytoplasmic (Homo sapiens), O75874 [R132H]; experiment: Inhibition of IDH1-R132H mutant in human MCF10A cells assessed as decrease in histone H3 trimethylated lysine level (H3K79me3) at 5 uM incubated for 30 mins by Western blotting method; format: cell-based; conditions: MCF-10A; how it was run: as §1
[10] = system: Isocitrate dehydrogenase [NADP] cytoplasmic (Homo sapiens), O75874 [R132H]; experiment: Inhibition of IDH1-R132H mutant in human MCF10A cells assessed as increase in 5-fC level at 5 uM incubated for 24 hrs by DAPI staining based fluorescence microscopy; format: cell-based; conditions: MCF-10A; how it was run: as §3
[11] = system: Isocitrate dehydrogenase [NADP] cytoplasmic (Homo sapiens), O75874 [R132H]; experiment: Inhibition of IDH1-R132H mutant in human MCF10A cells assessed as decrease in histone H3 trimethylated lysine level (H3K9me3) at 5 uM incubated for 30 mins by Western blotting method; format: cell-based; conditions: MCF-10A; how it was run: as §1

Isocitrate dehydrogenase [NADP] cytoplasmic, sequence (O75874 2-414 R132H limits assumed): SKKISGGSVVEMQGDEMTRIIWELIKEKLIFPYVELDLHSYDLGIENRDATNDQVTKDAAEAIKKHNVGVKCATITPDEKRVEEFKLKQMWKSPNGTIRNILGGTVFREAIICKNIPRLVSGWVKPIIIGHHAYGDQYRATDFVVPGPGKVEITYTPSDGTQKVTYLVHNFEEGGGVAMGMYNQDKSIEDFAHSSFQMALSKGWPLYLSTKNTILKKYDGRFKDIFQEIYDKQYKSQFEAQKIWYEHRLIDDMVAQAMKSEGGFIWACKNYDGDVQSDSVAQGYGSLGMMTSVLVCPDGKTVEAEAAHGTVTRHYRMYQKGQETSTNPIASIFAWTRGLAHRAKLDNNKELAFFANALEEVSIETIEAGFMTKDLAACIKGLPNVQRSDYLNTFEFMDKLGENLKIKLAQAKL
Isocitrate dehydrogenase [NADP] cytoplasmic (Homo sapiens), O75874 [R132H], sequence (O75874 whole entry R132H): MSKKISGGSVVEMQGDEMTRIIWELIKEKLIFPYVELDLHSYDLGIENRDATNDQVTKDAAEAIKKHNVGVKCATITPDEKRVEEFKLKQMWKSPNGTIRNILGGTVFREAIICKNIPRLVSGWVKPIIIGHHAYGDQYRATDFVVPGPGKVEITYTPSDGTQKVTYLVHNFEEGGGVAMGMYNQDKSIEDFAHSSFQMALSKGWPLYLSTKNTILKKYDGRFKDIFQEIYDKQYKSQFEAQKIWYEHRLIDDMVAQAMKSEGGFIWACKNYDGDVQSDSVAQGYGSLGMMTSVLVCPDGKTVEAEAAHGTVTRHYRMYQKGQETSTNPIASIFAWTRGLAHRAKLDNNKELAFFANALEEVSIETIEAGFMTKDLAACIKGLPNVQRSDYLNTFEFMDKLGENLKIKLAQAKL

Ki ([1]; read-out: Ki): 2.85 µM
inhibition [2]: Active
inhibition [3]: Active
inhibition [5]: Active
inhibition [7]: Active
inhibition [8]: Active
inhibition [9]: Active
inhibition [10]: Active
inhibition [11]: Active
Compound: COc1c(O)cc2oc3cc(O)c(CC=C(C)C)c(O)c3c(=O)c2c1CC=C(C)C [MANGOSTIN]
Activity [4]: Non-toxic
Activity [6]: Non-toxic

Ki [1]: Not Active
Compound: COc1c(OC(=O)N2CCOCC2)cc2oc3cc(O)c(CC=C(C)C)c(O)c3c(=O)c2c1CC=C(C)C

Ki [1]: Not Active
Compound: CCN(CC)C(=O)Oc1cc2oc3cc(O)c(OC)c(CC=C(C)C)c3c(=O)c2c(O)c1CC=C(C)C

Ki ([1]; read-out: Ki): 12 µM
Compound: COc1cc2oc3cc(O)c(OC)c(CC=C(C)C)c3c(=O)c2c(O)c1CC=C(C)C

Compound: CC(C)=CCc1c(O)cc2oc3cc(O)c(O)c(CC=C(C)C)c3c(=O)c2c1O
Ki ([1]; read-out: Ki): 3.17 µM

Ki ([1]; read-out: Ki): 17.4 µM
Compound: C=CCOc1cc2oc3cc(O)c(CC=C(C)C)c(O)c3c(=O)c2c(CC=C(C)C)c1OC
